ChEMBL document CHEMBL4725330, “The design, synthesis and evaluation of 2-aminobenzoxazole analogues as potent and orally efficacious ChemR23 inhibitors” (Bioorg Med Chem, 2020)

Key:
[1] = target: T1, Chemerin-like receptor 1 (Homo sapiens, UniProt Q99788); assay: Inhibition of chemR23 in human CAL1 cells assessed as inhibition of chemerin-induced intracellular calcium ion concentration preincubated for 45 mins followed by human chemerin addition by FDSS6000 analysis; assay type: functional, cell-based
T1 sequence (Q99788 whole entry): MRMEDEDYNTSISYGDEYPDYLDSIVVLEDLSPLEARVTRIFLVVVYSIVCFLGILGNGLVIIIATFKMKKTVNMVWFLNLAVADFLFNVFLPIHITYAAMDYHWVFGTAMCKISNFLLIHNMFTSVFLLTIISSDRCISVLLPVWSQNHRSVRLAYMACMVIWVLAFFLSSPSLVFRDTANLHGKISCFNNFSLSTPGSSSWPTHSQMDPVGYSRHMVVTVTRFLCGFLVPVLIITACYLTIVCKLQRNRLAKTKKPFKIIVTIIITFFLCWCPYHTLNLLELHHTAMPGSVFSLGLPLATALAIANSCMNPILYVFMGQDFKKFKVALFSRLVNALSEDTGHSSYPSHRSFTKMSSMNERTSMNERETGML

[2] = Cmax in cynomolgus monkey at 1 mg/kg, po administered as cassette dose by LC-MS/MS analysis; assay type: ADME, organism-based, Macaca fascicularis; design: route oral, dose 1 mg/kg; conditions: in vivo
Summary of the method: (§1)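 Cassette oral dosing, 1.0 mg/kg as a suspension in 0.5% methylcellulose, to fed cynomolgus monkeys. Plasma was obtained from blood, deproteinized with ice-cold acetonitrile containing internal standard, and measured by LC/MS/MS against a calibration curve using analyte/IS peak-area ratios. Values are means of three determinations.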

[3] = Half-life in cynomolgus monkey at 1 mg/kg, po administered as cassette dose by LC-MS/MS analysis; assay type: ADME, organism-based, Macaca fascicularis; conditions: in vivo; summary of the method: as §1
[4] = AUC (0 to infinity) in cynomolgus monkey at 1 mg/kg, po administered as cassette dose by LC-MS/MS analysis; assay type: ADME, organism-based, Macaca fascicularis; design: time infinity, route oral, dose 1 mg/kg; conditions: in vivo; summary of the method: as §1
[5] = Fraction unbound in cynomolgus monkey plasma at 1 mg/kg, po administered as cassette dose incubated for 16 to 24 hrs by equilibrium dialysis based LC-MS analysis; assay type: ADME, organism-based, Macaca fascicularis; conditions: in vivo, time 16-24 hrs
Summary of the method: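 Monkey plasma diluted with PBS and spiked with compound at 1 µM (final DMSO 0.05% v/v) was equilibrium-dialysed against PBS (membrane MWCO 12000–14000) for 16–24 h at 37 °C in a CO2 incubator. Both sides were deproteinized with acetonitrile containing IS and analysed by LC-MS/MS. Undiluted fu,p was calculated from the diluted value using the dilution factor.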

[6] = Oral bioavailability in cynomolgus monkey at 1 mg/kg and 0.1 mg/kg, iv administered as cassette dose by LC-MS/MS analysis; assay type: ADME, organism-based, Macaca fascicularis; conditions: in vivo
Summary of the method: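 Plasma was deproteinized with ice-cold acetonitrile containing internal standard and quantified by LC/MS/MS against a calibration curve from analyte/IS peak-area ratios. Values are means of three determinations.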

[7] = Ratio of fraction unbound in cynomolgus monkey plasma at 10 mg/kg to IC50 of inhibition of chemR23 in human CAL1 cells; assay type: organism-based; conditions: in vivo
[8] = Cmax in cynomolgus monkey at 10 mg/kg, po by LC-MS/MS analysis; assay type: ADME, organism-based, Macaca fascicularis; design: route oral, dose 10 mg/kg; conditions: in vivo
Summary of the method: (§2)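 Single-compound oral dosing, 10 mg/kg as a suspension in 0.5% methylcellulose, to fed cynomolgus monkeys. Plasma was deproteinized with ice-cold acetonitrile plus internal standard and quantified by LC/MS/MS from analyte/IS peak-area ratios on a calibration curve. Values are means of three determinations.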

[9] = Half-life in cynomolgus monkey at 10 mg/kg, po by LC-MS/MS analysis; assay type: ADME, organism-based, Macaca fascicularis; conditions: in vivo; summary of the method: as §2
[10] = AUC (0 to infinity) in cynomolgus monkey at 10 mg/kg, po by LC-MS/MS analysis; assay type: ADME, organism-based, Macaca fascicularis; design: time infinity, route oral, dose 10 mg/kg; conditions: in vivo; summary of the method: as §2
[11] = Drug concentration in cynomolgus monkey at 10 mg/kg, po by LC-MS/MS analysis measured upto 8 hrs; assay type: ADME, organism-based, Macaca fascicularis; conditions: in vivo, read-out: Ct; summary of the method: as §2
[12] = MRT in cynomolgus monkey at 10 mg/kg, po by LC-MS/MS; assay type: ADME, organism-based, Macaca fascicularis; conditions: in vivo; summary of the method: as §2
[13] = organism: Macaca fascicularis; assay: Induction of chemR23 internalization in whole blood of cynomolgus monkey assessed as internalization rate at 30 uM by flow cytometric analysis relative to control; assay type: tissue-based
[14] = organism: Macaca fascicularis; assay: Induction of chemR23 internalization in whole blood of cynomolgus monkey assessed as internalization rate at 100 uM by flow cytometric analysis relative to control; assay type: tissue-based
[15] = Induction of chemR23 internalization on pDCs of cynomolgus monkey assessed as internalization rate at 50 mg/kg, po measured after 4 hrs of administration by flow cytometric analysis relative to control; assay type: functional, Macaca fascicularis
Summary of the method: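 Cynomolgus monkeys received 50 mg/kg orally as a suspension in 0.5% methylcellulose. Blood was drawn before dosing and at 2, 4 and 8 h. pDCs (HLA-DR+CD123+) were stained for ChemR23 and read by flow cytometry as GeoMFI. Internalization was expressed as expression at each time relative to pre-dose. Each animal was reported individually.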

[16] = Plasma concentration in cynomolgus monkey at 50 mg/kg, po measured at 2 hrs of administration; assay type: ADME, organism-based, Macaca fascicularis
Summary of the method: (§3)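 Cynomolgus monkeys received 50 mg/kg orally as a suspension in 0.5% methylcellulose. Plasma concentrations were measured at 2, 4 and 8 h post-dose, and each animal was reported individually.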

[17] = Plasma concentration in cynomolgus monkey at 50 mg/kg, po measured at 4 hrs of administration; assay type: ADME, organism-based, Macaca fascicularis; summary of the method: as §3
[18] = Plasma concentration in cynomolgus monkey at 50 mg/kg, po measured at 8 hrs of administration; assay type: ADME, organism-based, Macaca fascicularis; summary of the method: as §3
[19] = Induction of chemR23 internalization on pDCs of cynomolgus monkey assessed as chemR23 expression relative to pre-dose at 50 mg/kg, po measured at 2 hrs of administration by flow cytometric analysis
[20] = Induction of chemR23 internalization on pDCs of cynomolgus monkey assessed as chemR23 expression relative to pre-dose at 50 mg/kg, po measured at 4 hrs of administration by flow cytometric analysis
[21] = Induction of chemR23 internalization on pDCs of cynomolgus monkey assessed as chemR23 expression relative to pre-dose at 50 mg/kg, po measured at 8 hrs of administration by flow cytometric analysis

SMILES	IC50 [1] [nM]	Cmax [2] [ng/mL]	half-life [3] [h]	AUC(0-inf) [4] [ng·h/mL]	Fu [5]	also measured
CCCCN(c1nc2c(-c3cccnc3)cccc2o1)[C@H](C)c1ccc(-c2ccccc2-c2nnn[nH]2)cc1	> 1000					
C[C@H](c1ccc(-c2cc(Cl)ccc2-c2nc(=O)o[nH]2)cc1)N(CC1CC1)c1nc2c(C(=O)O)cccc2o1		518	0.8	1300	0.0108 fraction (unitless)	
CCCCN(c1nc2c(-c3ccncc3)cccc2o1)[C@H](C)c1ccc(-c2ccccc2-c2nnn[nH]2)cc1	300					
CCCCN(c1nc2c(-c3cccn3C)cccc2o1)[C@H](C)c1ccc(-c2ccccc2-c2nnn[nH]2)cc1	130					
CCCCN(c1nc2c(C(=O)N(C)C)cccc2o1)[C@H](C)c1ccc(-c2ccccc2-c2nnn[nH]2)cc1	13	27.5	3.2	104	0.411 fraction (unitless)	bioavailability [6]: 6.7%
CCCCN(c1nc2c(-c3ccccn3)cccc2o1)[C@H](C)c1ccc(-c2ccccc2-c2nnn[nH]2)cc1		64	5.9	248	0.129 fraction (unitless)	
CCCCN(c1nc2ccccc2o1)[C@H](C)c1ccc(-c2cc(Cl)ccc2-c2nnn[nH]2)cc1	65					
CCCCN(c1nc2ccccc2o1)[C@H](C)c1ccc(-c2cc(C(F)(F)F)ccc2-c2nnn[nH]2)cc1	1320					
CCCCN(c1nc2ccccc2o1)[C@H](C)c1ccc(-c2ccc(C)cc2-c2nnn[nH]2)cc1	2100					
CCCCN(c1nc2ccccc2o1)[C@H](C)c1ccc(-c2cc(F)ccc2-c2nnn[nH]2)cc1	75					
C[C@H](c1ccc(-c2ccccc2-c2nc(=O)o[nH]2)cc1)N(CC1CC1)c1nc2c(C(=O)O)cccc2o1	11	3830	2.6	11600	0.00851 fraction (unitless)	bioavailability [6]: 60%
Cc1ccc(-c2nc(=O)o[nH]2)c(-c2ccc([C@@H](C)N(CC3CC3)c3nc4c(C(=O)O)cccc4o3)cc2)c1	3.2	1490	2.8	4830	0.023 fraction (unitless)	Ratio [7]: 1; bioavailability [6]: 58%; Cmax [8]: 6950 ng/mL; half-life [9]: 1 h; AUC(0-inf) [10]: 22200 ng·h/mL; concentration at 8 h [11]: 206 ng/mL; MRT [12]: 2.9 h; Activity [13]: 53%; Activity [14]: 82%; Activity [15]: 74%; concentration at 2 h [16]: 178 µM; concentration at 4 h [17]: 204 µM; concentration at 8 h [18]: 30.4 µM; ChemR23 expression [19]: 30%; ChemR23 expression [20]: 10%; ChemR23 expression [21]: 44%
CCCCN(c1nc2c(NC(C)=O)cccc2o1)[C@H](C)c1ccc(-c2ccccc2-c2nnn[nH]2)cc1	22	13.2	2.2	41.6	0.102 fraction (unitless)	
CCCCN(c1nc2c(NS(C)(=O)=O)cccc2o1)[C@H](C)c1ccc(-c2ccccc2-c2nnn[nH]2)cc1	14	26.5	4.7	73.8	0.0203 fraction (unitless)	
CCCCN(c1nc2c(-c3nccn3C)cccc2o1)[C@H](C)c1ccc(-c2ccccc2-c2nnn[nH]2)cc1		79.9	3.9	152	0.299 fraction (unitless)	bioavailability [6]: 7.5%
CCCCN(c1nc2ccccc2o1)[C@H](C)c1ccc(-c2ccc(Cl)cc2-c2nnn[nH]2)cc1	> 3000					

SMILES	IC50 [1] [nM]	Cmax [2] [ng/mL]	half-life [3] [h]	AUC(0-inf) [4] [ng·h/mL]	Fu [5]	also measured
CCCCN(c1nc2c(C(=O)O)cccc2o1)[C@H](C)c1ccc(-c2cc(F)ccc2-c2nc(=O)o[nH]2)cc1	2.7	610	2.2	1630	0.00736 fraction (unitless)	
CCCCN(c1nc2ccccc2o1)[C@H](C)c1ccc(-c2cc(C)ccc2-c2nnn[nH]2)cc1	53					
CCCCN(c1nc2c(COC)cccc2o1)[C@H](C)c1ccc(-c2ccccc2-c2nnn[nH]2)cc1	29					
CCCCN(c1nc2c(C(=O)NC)cccc2o1)[C@H](C)c1ccc(-c2ccccc2-c2nnn[nH]2)cc1		9.74	1.3	25.7	0.0975 fraction (unitless)	
CCCCN(c1nc2ccccc2o1)[C@H](C)c1ccc(-c2ccc(C(F)(F)F)cc2-c2nnn[nH]2)cc1	> 3000					
CCCCN(c1nc2c(-n3cccn3)cccc2o1)[C@H](C)c1ccc(-c2ccccc2-c2nnn[nH]2)cc1	330					
CCCCN(c1nc2ccccc2o1)[C@H](C)c1ccc(-c2ccccc2-c2nnn[nH]2)cc1		12.8	3.2	44.3	0.0713 fraction (unitless)	bioavailability [6]: 1.8%
CCCCN(c1nc2ccccc2o1)[C@H](C)c1ccc(-c2ccc(OC)cc2-c2nnn[nH]2)cc1	3000					
C[C@H](c1ccc(-c2cc(F)ccc2-c2nc(=O)o[nH]2)cc1)N(CC1CC1)c1nc2c(C(=O)O)cccc2o1	2.3	1490	4.1	4410	0.00977 fraction (unitless)	bioavailability [6]: 82%
CCCCN(c1nc2c(CO)cccc2o1)[C@H](C)c1ccc(-c2ccccc2-c2nnn[nH]2)cc1	24	9.68	1.6	20	0.112 fraction (unitless)	bioavailability [6]: 0.8%
CCCCN(c1nc2c(C(=O)O)cccc2o1)[C@H](C)c1ccc(-c2cc(Cl)ccc2-c2nc(=O)o[nH]2)cc1	1.2	361	2	1040	0.0135 fraction (unitless)	Ratio [7]: 0.5; bioavailability [6]: 42%; Cmax [8]: 2110 ng/mL; half-life [9]: 2 h; AUC(0-inf) [10]: 7090 ng·h/mL; MRT [12]: 4.1 h
CCCCN(c1nc2ccccc2o1)[C@H](C)c1ccc(-c2c(C)cccc2-c2nnn[nH]2)cc1	210					
CCCCN(c1nc2ccccc2o1)[C@H](C)c1ccc(-c2c(F)cccc2-c2nnn[nH]2)cc1	160					
CCCCN(c1nc2c(C(=O)O)cccc2o1)[C@H](C)c1ccc(-c2ccccc2-c2nnn[nH]2)cc1	17	115	3.7	429	0.0285 fraction (unitless)	bioavailability [6]: 8.2%
CCCCN(c1nc2c(C(=O)NS(C)(=O)=O)cccc2o1)[C@H](C)c1ccc(-c2ccccc2-c2nnn[nH]2)cc1	14	22.6	2.7	22.2	0.103 fraction (unitless)	
